In ChEMBL document CHEMBL3745686 (Eur J Med Chem, 2016):
Calls of active or inactive are those of the source. No cut-off for these calls is given here.

Assays:
Plasma [1] = assay: Half life in human plasma at 50 uM measured at 1 to 4 hrs; assay type: ADME, cell-free
[2] = Anti-aggregatory activity in human platelet rich plasma assessed as inhibition of ADP-induced platelet aggregation by optical aggregometry; assay type: functional, cell-free
Plasma [3] = assay: Half life in rat plasma at 50 uM measured at 1 to 4 hrs; assay type: ADME, cell-free
Plasma [4] = assay: Metabolic stability in rat plasma assessed as first order elimination rate constant at 50 uM measured at 1 to 4 hrs; assay type: ADME, cell-free
Plasma [5] = assay: Metabolic stability in human plasma assessed as first order elimination rate constant at 50 uM measured at 1 to 4 hrs; assay type: ADME, cell-free
P2Y purinoceptor 1 [6] = target: T1, P2Y purinoceptor 1 (Homo sapiens, UniProt P47900); assay: Agonist activity at human platelet P2Y1 receptor assessed as increase in cytosolic calcium level by FLUO-4 staining based flow cytometric analysis; assay type: functional
How it was run: (§1)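 Stimulus was extracellular Ca2+ uptake on 1 μM test compound (P2X1, scaled to 20 μM β,γ-CH2-ATP as 100%, selective P2Y1 inhibitor control), or 3 μM ADP (P2Y1 antagonism; omitted for agonism).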

P2Y purinoceptor 12 [7] = target: T2, P2Y purinoceptor 12 (Homo sapiens, UniProt Q9H244); assay: Antagonist activity at human platelet P2Y12 receptor assessed as inhibition of ADP-mediated decrease in intra-platelet phosphorylated VASP by flow cytometric analysis
[8] = target: T3, P2X purinoceptor 1 (Homo sapiens) (UniProt P51575); assay: Agonist activity at human platelet P2X1 receptor assessed as increase in cytosolic calcium level at 1 uM by […] staining based flow cytometric analysis relative to beta,gamma-CH2-ATP; how it was run: as §1
T3 sequence (whole entry): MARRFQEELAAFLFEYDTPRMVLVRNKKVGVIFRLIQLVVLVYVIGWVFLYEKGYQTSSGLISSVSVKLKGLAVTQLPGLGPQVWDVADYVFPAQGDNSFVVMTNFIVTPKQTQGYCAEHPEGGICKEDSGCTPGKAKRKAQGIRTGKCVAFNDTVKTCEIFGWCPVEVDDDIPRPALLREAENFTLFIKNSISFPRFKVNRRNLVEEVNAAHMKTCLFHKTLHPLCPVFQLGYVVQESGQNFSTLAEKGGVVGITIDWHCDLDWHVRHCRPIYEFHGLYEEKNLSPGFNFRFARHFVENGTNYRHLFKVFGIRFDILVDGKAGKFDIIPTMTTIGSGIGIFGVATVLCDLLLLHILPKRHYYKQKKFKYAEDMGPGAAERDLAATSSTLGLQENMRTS

P2Y purinoceptor 1 [9] = target: T1, P2Y purinoceptor 1; assay: Antagonist activity at human platelet P2Y1 receptor assessed as inhibition of ADP-induced increase in cytosolic calcium level by FLUO-4 staining based flow cytometric analysis; assay type: functional; how it was run: as §1
P2Y purinoceptor 12 [10] = target: T2, P2Y purinoceptor 12; assay: Agonist activity at human platelet P2Y12 receptor assessed as decrease in intra-platelet phosphorylated VASP by flow cytometric analysis
Platelet = assay: Anti-aggregatory activity in human platelet rich plasma assessed as inhibition of ADP-induced platelet shape change; assay type: functional, cell-free

T1 sequence (P47900 whole entry): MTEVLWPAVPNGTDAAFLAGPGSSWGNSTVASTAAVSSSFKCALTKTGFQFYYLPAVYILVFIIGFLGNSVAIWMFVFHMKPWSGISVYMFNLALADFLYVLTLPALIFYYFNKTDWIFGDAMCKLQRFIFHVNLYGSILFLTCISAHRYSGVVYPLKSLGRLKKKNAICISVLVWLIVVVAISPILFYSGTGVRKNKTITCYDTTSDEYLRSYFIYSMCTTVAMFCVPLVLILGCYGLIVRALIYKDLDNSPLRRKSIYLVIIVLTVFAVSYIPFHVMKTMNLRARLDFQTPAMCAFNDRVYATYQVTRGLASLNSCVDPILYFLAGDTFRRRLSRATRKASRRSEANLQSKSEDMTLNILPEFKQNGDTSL
T2 sequence (Q9H244 whole entry): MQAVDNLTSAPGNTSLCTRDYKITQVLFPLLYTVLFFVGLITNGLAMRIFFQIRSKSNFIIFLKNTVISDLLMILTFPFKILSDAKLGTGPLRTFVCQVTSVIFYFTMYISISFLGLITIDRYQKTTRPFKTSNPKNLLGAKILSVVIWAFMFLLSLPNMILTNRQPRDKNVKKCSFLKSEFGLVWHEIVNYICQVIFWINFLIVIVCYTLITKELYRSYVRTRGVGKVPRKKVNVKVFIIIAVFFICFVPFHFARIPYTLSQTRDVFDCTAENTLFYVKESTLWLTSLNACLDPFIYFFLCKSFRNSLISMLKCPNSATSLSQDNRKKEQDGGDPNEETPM

SMILES	t1/2 (Plasma [1])	IC50 [2]	t1/2 (Plasma [3])	Kel (Plasma [4])	Kel (Plasma [5])	Activity (P2Y purinoceptor 1 [6])	IC50 (P2Y purinoceptor 12 [7])	Activity [8]	IC50 (P2Y purinoceptor 1 [9])	Activity (P2Y purinoceptor 12 [10])	inhibition (Platelet)
CSc1nc(N)c2ncn([C@@H]3O[C@H](COP(=O)([S-])OP(=O)([O-])C(Cl)P(=O)([O-])OP(=O)([S-])OC[C@H]4O[C@@H](n5cnc6c(N)nc(SC)nc65)[C@H](O)[C@@H]4O)[C@@H](O)[C@H]3O)c2n1.[Na+].[Na+].[Na+].[Na+] (single isomer, unassigned; diastereomer 1)	71 h	76 nM	100.5 h	0.0069 h⁻¹	0.00976 h⁻¹						
CCCSc1nc(N)c2ncn([C@@H]3O[C@H](COP(=O)(S)OP(=O)(O)C(Cl)P(=O)(O)OP(=O)(S)OC[C@H]4O[C@@H](n5cnc6c(N)nc(SCCC)nc65)[C@H](O)[C@@H]4O)[C@@H](O)[C@H]3O)c2n1 (mixture of isomers)						inactive	1020 nM	31%	6300 nM	inactive	Active
CNc1nc(SC)nc2c1ncn2[C@@H]1O[C@H](COP(=O)(S)OP(=O)(O)C(Cl)P(=O)(O)OP(=O)(S)OC[C@H]2O[C@@H](n3cnc4c(NC)nc(SC)nc43)[C@H](O)[C@@H]2O)[C@@H](O)[C@H]1O (stereo partly drawn)						inactive	730 nM	92%	360 nM	inactive	Active
CSc1nc(N)c2ncn([C@@H]3O[C@H](COP(=O)(S)OP(=O)(O)C(Cl)(Cl)P(=O)(O)OP(=O)(S)OC[C@H]4O[C@@H](n5cnc6c(N)nc(SC)nc65)[C@H](O)[C@@H]4O)[C@@H](O)[C@H]3O)c2n1 (mixture of isomers)						inactive	1120 nM	3.3%	1020 nM	inactive	Active
CSc1nc(N)c2ncn([C@@H]3O[C@H](COP(=O)([S-])OP(=O)([O-])C(Cl)P(=O)([O-])OP(=O)([S-])OC[C@H]4O[C@@H](n5cnc6c(N)nc(SC)nc65)[C@H](O)[C@@H]4O)[C@@H](O)[C@H]3O)c2n1.[Na+].[Na+].[Na+].[Na+] (single isomer, unassigned; diastereomer 4)	16.4 h	110 nM	1.37 h	0.508 h⁻¹	0.0424 h⁻¹						
CSc1nc(N)c2ncn([C@@H]3O[C@H](COP(=O)(O)OP(=O)(O)OP(=O)(O)OP(=O)(O)OC[C@H]4O[C@@H](n5cnc6c(N)nc(SC)nc65)[C@H](O)[C@@H]4O)[C@@H](O)[C@H]3O)c2n1						inactive	1400 nM	48%	4900 nM	inactive	Active
CSc1nc(N)c2ncn([C@@H]3O[C@H](COP(=O)(O)OP(=O)(O)C(Cl)P(=O)(O)OP(=O)(O)OC[C@H]4O[C@@H](n5cnc6c(N)nc(SC)nc65)[C@H](O)[C@@H]4O)[C@@H](O)[C@H]3O)c2n1 (stereo partly drawn)						inactive	310 nM		29000 nM	inactive	Active
Nc1nc(Cl)nc2c1ncn2[C@@H]1O[C@H](COP(=O)(S)OP(=O)(O)C(Cl)P(=O)(O)OP(=O)(S)OC[C@H]2O[C@@H](n3cnc4c(N)nc(Cl)nc43)[C@H](O)[C@@H]2O)[C@@H](O)[C@H]1O (mixture of isomers)						inactive	9300 nM	0.07%	7370 nM	inactive	Active
Nc1ncnc2c1ncn2[C@@H]1O[C@H](COP(=O)(S)OP(=O)(O)C(Cl)P(=O)(O)OP(=O)(S)OC[C@H]2O[C@@H](n3cnc4c(N)ncnc43)[C@H](O)[C@@H]2O)[C@@H](O)[C@H]1O (mixture of isomers)									10200 nM		
CCCNc1ncnc2c1ncn2[C@@H]1O[C@H](COP(=O)(S)OP(=O)(O)C(Cl)P(=O)(O)OP(=O)(S)OC[C@H]2O[C@@H](n3cnc4c(NCCC)ncnc43)[C@H](O)[C@@H]2O)[C@@H](O)[C@H]1O (mixture of isomers)						inactive	156000 nM	-0.01%	8800 nM	inactive	Active
CSc1nc(N)c2ncn([C@@H]3O[C@H](COP(=O)([S-])OP(=O)([O-])C(Cl)P(=O)([O-])OP(=O)([S-])OC[C@H]4O[C@@H](n5cnc6c(N)nc(SC)nc65)[C@H](O)[C@@H]4O)[C@@H](O)[C@H]3O)c2n1.[Na+].[Na+].[Na+].[Na+] (single isomer, unassigned; diastereomer 2)	40.6 h	83 nM	5.06 h	0.137 h⁻¹	0.0171 h⁻¹						
CSc1nc(N)c2ncn([C@@H]3O[C@H](COP(=O)([S-])OP(=O)([O-])C(Cl)P(=O)([O-])OP(=O)([S-])OC[C@H]4O[C@@H](n5cnc6c(N)nc(SC)nc65)[C@H](O)[C@@H]4O)[C@@H](O)[C@H]3O)c2n1.[Na+].[Na+].[Na+].[Na+] (single isomer, unassigned; diastereomer 3)	31.9 h	64 nM	5.4 h	0.128 h⁻¹	0.0217 h⁻¹						
Nc1nc(SCCC(F)(F)F)nc2c1ncn2[C@@H]1O[C@H](COP(=O)(S)OP(=O)(O)C(Cl)P(=O)(O)OP(=O)(S)OC[C@H]2O[C@@H](n3cnc4c(N)nc(SCCC(F)(F)F)nc43)[C@H](O)[C@@H]2O)[C@@H](O)[C@H]1O (mixture of isomers)						inactive	210 nM	4.7%	5200 nM	inactive	Active
CNc1ncnc2c1ncn2[C@H]1C[C@H](OP(=O)(O)O)[C@@H](COP(=O)(O)O)O1									2250 nM		
CCCCCSc1nc(N)c2ncn([C@@H]3O[C@H](COP(=O)(S)OP(=O)(O)C(Cl)P(=O)(O)OP(=O)(S)OC[C@H]4O[C@@H](n5cnc6c(N)nc(SCCCCC)nc65)[C@H](O)[C@@H]4O)[C@@H](O)[C@H]3O)c2n1 (mixture of isomers)						inactive	3100 nM	4.7%	4210 nM	inactive	Active
CNc1ncnc2c1ncn2[C@@H]1O[C@H](COP(=O)(S)OP(=O)(O)C(Cl)P(=O)(O)OP(=O)(S)OC[C@H]2O[C@@H](n3cnc4c(NC)ncnc43)[C@H](O)[C@@H]2O)[C@@H](O)[C@H]1O (mixture of isomers)						inactive	> 200000 nM	0.31%	1970 nM	inactive	Active
CSc1nc(N)c2ncn([C@@H]3O[C@H](COP(=O)(S)OP(=O)(O)OP(=O)(O)OP(=O)(S)OC[C@H]4O[C@@H](n5cnc6c(N)nc(SC)nc65)[C@H](O)[C@@H]4O)[C@@H](O)[C@H]3O)c2n1 (mixture of isomers)						inactive	2400 nM	3%	160 nM	inactive	Active
Nc1nc(I)nc2c1ncn2[C@@H]1O[C@H](COP(=O)(S)OP(=O)(O)C(Cl)P(=O)(O)OP(=O)(S)OC[C@H]2O[C@@H](n3cnc4c(N)nc(I)nc43)[C@H](O)[C@@H]2O)[C@@H](O)[C@H]1O (mixture of isomers)						inactive	1350 nM	0.69%	2650 nM	inactive	Active
